The values below come from ChEMBL document CHEMBL1124260, “Synthesis and antitumor activity of quaternary ellipticine glycosides, a series of novel and highly active antitumor agents” (1988).

Type in all cases: functional
In experiment [1] the test system is Mus musculus. The experiment is described as follows: Antitumor activity against ip implanted P388 leukemia in mouse after ip administration of 30 mg/kg for 5 days expressed as increase in mean life span. The following applies: 120 h, route intraperitoneal. In outline: (§1)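 Saline-dissolved drug was given ip daily for 5 consecutive days, beginning 24 h post-transplant. ILS % was calculated from treated vs control mean survival time over an 80-day observation period.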

For experiment [2], the system named is Mus musculus. The experiment is described as follows: Antitumor activity against ip implanted syngeneic L1210 leukemia in mouse after ip administration of 60 mg/kg for 5 days expressed as increase in mean life span. The following applies: 120 h, route intraperitoneal. The essentials: (§2)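 Drug was dissolved in 0.9% NaCl, diluted just before use and given ip once daily for 5 consecutive days, starting 24 h after transplant. ILS % = mean survival time of treated vs control mice, observed for 80 days.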

Experiment [3] concerns Mus musculus. The experiment is described as follows: Antitumor activity against ip implanted L1210 leukemia in mouse after ip administration of 10 mg/kg for 5 days expressed as increase in mean life span. The following applies: route intraperitoneal; for ILS at 10 mg/kg: Mus musculus, L1210, ip, 120 h; for ILS: 10 mg/kg. In outline: as §2
The test system of experiment [4] is Mus musculus. In words: Number of survivors out of 6 ip implanted L1210 leukemia mouse tested after 80 days at 10 mg/kg. The following applies: route intraperitoneal. In outline:
(§3)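 Female BDF1 mice implanted ip with ascitic fluid holding 10^5 L1210 cells. Saline-dissolved drug given ip daily on days 1-5, starting 24 h after implant. Six mice per dose group, followed 80 days. Survivors/total counted at day 80; ILS % from mean survival time vs controls.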

Experiment [5] has as its system Mus musculus. In words: Number of survivors out of 6 ip implanted L1210 leukemia mouse tested after 80 days at 20 mg/kg. The following applies: route intraperitoneal. The essentials: as §3
The test system of experiment [6] is Mus musculus. In words: Antitumor activity against ip implanted L1210 leukemia in mouse after ip administration of 20 mg/kg for 5 days expressed as increase in mean life span. The following applies: 120 h, route intraperitoneal. In outline: as §2
Experiment [7] has as its system Mus musculus. The experiment is described as follows: Number of survivors out of 6 ip implanted L1210 leukemia mouse tested after 80 days at 5 mg/kg. The following applies: route intraperitoneal. In outline:
as §3

The subject of experiment [8] is Mus musculus. The experiment is described as follows: Antitumor activity against ip implanted L1210 leukemia in mouse after ip administration of 5 mg/kg for 5 days expressed as increase in mean life span. The following applies: route intraperitoneal; for ILS: 5 mg/kg. In outline: as §2
For experiment [9], the system named is Mus musculus. The experiment is described as follows: Antitumor activity against ip implanted L1210 leukemia in mouse after ip administration of 120 mg/kg for 5 days expressed as increase in mean life span. The following applies: 120 h, route intraperitoneal. The essentials: as §2
For experiment [10], the system named is Mus musculus. In words: Antitumor activity against ip implanted syngeneic P388 leukemia in mouse after ip administration of 60 mg/kg for 5 days expressed as increase in mean life span. The following applies: 120 h, route intraperitoneal. In outline: as §1

For the molecule `Cc1c2ccncc2c(C)c2c1[nH]c1ccc(O)cc12`, the ILS at 30 mg/kg in the experiment on Mus musculus [1] is 91%. In the experiment on Mus musculus [2], this molecule gave an ILS at 60 mg/kg of 79%.
As for `Cc1c2cc[n+]([C@@H]3OC[C@@H](O)[C@@H](O)[C@H]3O)cc2c(C)c2c1[nH]c1ccc(O)cc12.[Br-]`, the increase in life span (ILS) at 10 mg/kg with Mus musculus [3] is greater than 396%. The molecule further registered a Cures in the experiment with Mus musculus [4] of 2.
The molecule `Cc1c2cc[n+]([C@H]3O[C@@H](CO)[C@H](O)[C@@H]3O)cc2c(C)c2c1[nH]c1ccc(O)cc12.[Br-]` registered an ILS at 10 mg/kg with Mus musculus [3] greater than 391%. In the experiment with Mus musculus [4], this molecule had a Cures of 2.
In the experiment with Mus musculus [5], `Cc1c2cc[n+]([C@@H]3O[C@H](CO)[C@H](O)[C@H](O)[C@H]3O)cc2c(C)c2c1[nH]c1ccc(O)cc12.[Br-]` came in with a Cures of 4. Moreover, the ILS at 20 mg/kg with Mus musculus [6] is greater than 729%.
In the experiment on Mus musculus [7], `Cc1c2cc[n+](C3OC[C@@H](O)[C@H]3O)cc2c(C)c2c1[nH]c1ccc(O)cc12.[Cl-]` (stereo not given in full) came in with a Cures of 0. The molecule further gave an increase in lifespan (ILS) at 5 mg/kg with Mus musculus [8] (Mus musculus, L1210, ip, 120 h) of 122%.
As to `Cc1c2cc[n+](C3O[C@@H](CO)[C@H](O)[C@@H]3O)cc2c(C)c2c1[nH]c1ccccc12.[Br-]` (stereo not given in full), the Cures with Mus musculus [5] turned out to be 0. This molecule registered an increase in life span (ILS) at 20 mg/kg in the experiment on Mus musculus [6] of 80%.
`Cc1c2cc[n+]([C@@H]3O[C@H](CO)[C@H](O)[C@@H]3O)cc2c(C)c2c1[nH]c1ccc(O)cc12.[Cl-]` (stereo in doubt; 43b) had an increase in lifespan (ILS) in the experiment with Mus musculus [3] greater than 552%. In the experiment with Mus musculus [4], this molecule displayed a Cures of 3.
In the experiment with Mus musculus [3], `Cc1c2cc[n+]([C@H]3O[C@@H](CO)[C@H](O)[C@@H](O)[C@@H]3O)cc2c(C)c2c1[nH]c1ccc(O)cc12.[Br-]` (stereo in doubt; 63a) returned an increase in lifespan (ILS) of 52%.
Take `Cc1c2cc[n+]([C@H]3O[C@@H](CO)[C@H](O)[C@@H](O)[C@@H]3O)cc2c(C)c2c1[nH]c1ccc(O)cc12.[Br-]` (stereo in doubt; 63b): in the experiment with Mus musculus [7] (5 mg/kg), the Cures came out at 0. The molecule also came in with an ILS in the experiment on Mus musculus [8] of 58%.
`Cc1c2cc[n+]([C@H]3O[C@@H](CO)[C@H](O)[C@@H](O)[C@@H]3O)cc2c(C)c2c1[nH]c1ccc(O)cc12.[Br-]` (stereo in doubt; 64a) had an ILS with Mus musculus [3] of 88%. In addition, in the experiment on Mus musculus [4] (10 mg/kg), the Cures stood at 0.
On to `Cc1c2cc[n+]([C@H]3O[C@@H](CO)[C@H](O)[C@@H](O)[C@@H]3O)cc2c(C)c2c1[nH]c1ccc(O)cc12.[Br-]` (stereo in doubt; 64b), for which the Cures in the experiment with Mus musculus [7] (5 mg/kg) was determined as 2. Further, the ILS with Mus musculus [8] is given as greater than 362%.
With `Cc1c2cc[n+]([C@H]3O[C@@H](CO)[C@H](O)[C@@H](O)[C@@H]3O)cc2c(C)c2c1[nH]c1ccc(O)cc12.[Br-]` (stereo in doubt; 65), the increase in lifespan (ILS) in the experiment with Mus musculus [3] is greater than 212%. Also, in the experiment on Mus musculus [4] (10 mg/kg), the Cures is recorded as 1.
The molecule `Cc1c2ccncc2c(C)c2c1[nH]c1ccccc12` [ELLIPTECINE] returned an increase in life span (ILS) at 120 mg/kg in the experiment on Mus musculus [9] of 128%. Further, the increase in life span (ILS) at 60 mg/kg in the experiment with Mus musculus [10] is 139%.
